Variants at the floor of the assay were thinned out.

The values that follow come from the RNAGym collection of RNA variant scans (doi:10.1126/science.aae0568).

Sequences and labels used below:
B1: tRNA (parent)
chain: GUUCCGUUGGCGUAAUGGUAACGCGUCUCCCUCCUAAGGAGAAGACUGCGGGUUCGAGUCCCGUACGGAACG

The variants in this series derive from B1. Description: yeast fitness relative to wild type (ratio to wild type); higher = fitter; tRNA-Arg(CCU), competitive growth, 37 C, YPD. The gist of the method: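 Start and end populations of a pooled competition were compared by 100-nucleotide paired-end sequencing of gene amplicons. The Saccharomyces cerevisiae strains carried tRNA-Arg(CCU) gene variants at the native genomic locus, synthesised with a 3% per-site mutation rate at 69 sites, and competed in YPD at 37°C for 24 hours in six parallel replicates. Darwinian fitness relative to wild type was based on the change in genotype frequencies. Genotypes required ≥ 100 starting reads, and estimates < 0.5 were set to 0.5.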
In the case of C4G A20G A43G, the yeast fitness is 0.502. The same measure for C4G C11G C55U U59C C61A: not above 0.5. As to C4G A37G G51A A57G, the yeast fitness amounted to 0.523. C4G C30A C62U: the yeast fitness was 0.526. As to C4G C30A C62A, the yeast fitness was not above 0.5.

Regarding C4G A36G G48A, the yeast fitness worked out at 0.533. Regarding C4G C30A A42C A69U, the yeast fitness was not above 0.5. Consider C4G A15C U19A, for which the yeast fitness is not above 0.5. The figure for C4G A20U G50A G58C C66U is not above 0.5; for C4G A21G A45U C49U U64A it is 0.556. Take C4G C5A C24U: the yeast fitness was not above 0.5. For C4G A20G C27G C29G C55A A57U A69U, the yeast fitness turned out to be 0.629. The same measure for C4G A42G A45U: 0.67. As for C4G C11U A14U C30G, the yeast fitness was not above 0.5.

Regarding C4G A20U G41A A57C, the yeast fitness is not above 0.5. The same measure for C4G C49U G52A: 0.55; for C4G C11G A21U A36U G58C: not above 0.5. With C4G A42C, the yeast fitness was 0.78. Consider C4G A42G, for which the yeast fitness worked out at 0.897.

For the variant C4G C29A U32A A45C A65C, the yeast fitness is not above 0.5. Consider C4G C11A A14C, for which the yeast fitness was not above 0.5. On to C4G A20U C66U, for which the yeast fitness is not above 0.5. Consider C4G C55A C60A, for which the yeast fitness is not above 0.5. C4G C24G C30U C46G: the yeast fitness was not above 0.5. As to C4G C49G U64G A65G A70U, the yeast fitness is not above 0.5.

Take C4G C5G U13C U28G: the yeast fitness is not above 0.5.

On to C4G A45U C49U, for which the yeast fitness amounted to 0.502.

Take C4G A21C G23C A36U A57U C60G G68C: the yeast fitness was not above 0.5. The figure for C4G C24U C30A G52C is not above 0.5. In the case of C4G C30A G67A, the yeast fitness was not above 0.5. Regarding C4G C5A C27U G68A, the yeast fitness is not above 0.5. On to C4G A15U G18C G23C C24G G56C A70G, for which the yeast fitness was found to be 0.586. On to C4G A21G C24G C34U U53C C55G C62A, for which the yeast fitness was not above 0.5. C4G C5G C34G: the yeast fitness is not above 0.5. The figure for C4G C49U U54G is not above 0.5; for C4G A15U C34G A36C it is not above 0.5; for C4G C5A C11U G18C C46G it is not above 0.5. Take C4G C34G U47A C49A A65G: the yeast fitness worked out at 0.519. Turning to C4G A57U, the yeast fitness turned out to be 0.757. C4G A57G: the yeast fitness was 0.728. Turning to C4G C30G C33G C66U, the yeast fitness is not above 0.5.

On to C4G C11G G52A C55U C61A, for which the yeast fitness was not above 0.5. As for C4G C5U U8A G12A G48A A69C, the yeast fitness was not above 0.5.

In the case of C4G A21C C22U C61U, the yeast fitness was not above 0.5.

With C4G C29G C61U, the yeast fitness is 0.562. Consider C4G C11U A36G, for which the yeast fitness was found to be 0.57. For the variant C4G C11A C30G A65G C66U, the yeast fitness is not above 0.5. The figure for C4G C24A C34A is 0.563.

With C4G A36G U59C, the yeast fitness was 0.667. The figure for C4G A45C is 0.767; for C4G C11A U35A C49G it is 0.526; for C4G C30G G58A it is not above 0.5. Turning to C4G A70U, the yeast fitness amounted to 0.806.

On to C4G A70G, for which the yeast fitness is 0.909.

As to C4G A70C, the yeast fitness amounted to 1.08. Take C4G C30G A69U: the yeast fitness was not above 0.5. The figure for C4G A40U A42C A57G C62G is not above 0.5; for C4G C34G A42U C61U it is 0.646; for C4G C55G G63A it is 0.558.

Take C4G C11A U32A U35A C49U U59G G67U: the yeast fitness was not above 0.5. Consider C4G A69U A70C, for which the yeast fitness was 0.771.

For C4G C22U C34G A36U, the yeast fitness is not above 0.5.

Take C4G C22A C55G: the yeast fitness is not above 0.5. Take C4G C49A G56C C61U: the yeast fitness amounted to 0.609. As to C4G A40U A45U G67A, the yeast fitness was not above 0.5.

Turning to C4G A45U A70C, the yeast fitness came to 0.808. As to C4G A45U C62U G68A, the yeast fitness is not above 0.5. Turning to C4G C5G G56A A69C, the yeast fitness is not above 0.5. For C4G C11A U28G U47G C49G U53G C55G, the yeast fitness was not above 0.5. As to C4G C27U C31U, the yeast fitness came out at 0.652. The figure for C4G A21C C49A A65G is not above 0.5. Turning to C4G C11A C46G, the yeast fitness was found to be 0.693.

In the case of C4G C46G A69U, the yeast fitness amounted to 0.721. In the case of C4G C11G C29A A40G, the yeast fitness is not above 0.5. Take C4G C5U U26A C34A: the yeast fitness is not above 0.5.

With C4G C5G U26G A45C G67A, the yeast fitness was found to be 0.664. For C4G A21G A43C C46A A57C C62G C66U, the yeast fitness was not above 0.5. As for C4G A20G C27A C46U A65U, the yeast fitness was not above 0.5.

For the variant C4G C34G A40G, the yeast fitness was 0.57. For C4G C30A A70U, the yeast fitness amounted to 0.695. C4G C22G C33G A36C A65G: the yeast fitness is not above 0.5. Turning to C4G C24U A69U, the yeast fitness came to 0.652. With C4G C34G A42U C61U C66U, the yeast fitness was not above 0.5. Regarding C4G A20U A43C G50A, the yeast fitness is not above 0.5. The figure for C4G A21G A36U U59A is 0.502; for C4G C5U A37G C62U it is not above 0.5; for C4G A20U C31G it is 0.555. As for C4G C5A U8C A21C C31A A42G, the yeast fitness is not above 0.5. As to C4G C5G C29U G50C U59A, the yeast fitness was not above 0.5. Turning to C4G C5U G25C G68A, the yeast fitness is not above 0.5. On to C4G A20U C60U A70U, for which the yeast fitness turned out to be 0.651. On to C4G A21C C30A G51A, for which the yeast fitness came out at 0.747. For C4G C34U C49A G68C, the yeast fitness is not above 0.5. The figure for C4G C46G is 0.854; for C4G A14U C31U A40G it is not above 0.5. For the variant C4G A40G A45U, the yeast fitness was not above 0.5. C4G C5U C49A G56A G63C G68A: the yeast fitness was not above 0.5. The figure for C4G A15G G23A C34G is 0.538. For the variant C4G C29A C30U C62G U64A, the yeast fitness is not above 0.5. C4G A69U: the yeast fitness was determined as 0.775.

In the case of C4G A43U G51C, the yeast fitness was not above 0.5. On to C4G C5U G44C G67U, for which the yeast fitness is not above 0.5. As for C4G A20U C61G, the yeast fitness was not above 0.5. C4G A20G G39A A45C: the yeast fitness is not above 0.5. Take C4G C5U U13A A42U C61U: the yeast fitness is not above 0.5. The figure for C4G A43U is 0.856; for C4G A43G it is 0.729. In the case of C4G C5A C27A, the yeast fitness came out at 0.641. Consider C4G C30U G63C, for which the yeast fitness came out at 0.628. C4G C29A C34U A36U: the yeast fitness was 0.578. For the variant C4G C11U U19C U28G A45C U53A G63C, the yeast fitness is not above 0.5.

As to C4G C60G C61U, the yeast fitness was not above 0.5. C4G C29A C60U C61G: the yeast fitness was not above 0.5.

Turning to C4G A40U C62A, the yeast fitness came out at 0.638. Turning to C4G C34U C49A, the yeast fitness is 0.61. As for C4G A21U C33U A42G A57U, the yeast fitness turned out to be 0.683. Regarding C4G C5U U19A C55G U64A, the yeast fitness was not above 0.5. As to C4G C24U U32G A40U U64G, the yeast fitness was not above 0.5. For C4G A45C A69U, the yeast fitness amounted to 0.789. As to C4G A43G G51C, the yeast fitness is not above 0.5. As for C4G A37C, the yeast fitness was determined as 0.773. As to C4G C27A, the yeast fitness came to 0.734.

Turning to C4G C27U, the yeast fitness was found to be 0.789. In the case of C4G A21U A36C C61A, the yeast fitness came to 0.615. For the variant C4G C5U C22G, the yeast fitness was not above 0.5. With C4G C27U G58A, the yeast fitness was 0.61.

C4G C5A U19A C24G C29G: the yeast fitness was not above 0.5. On to C4G C22U C46G G63A, for which the yeast fitness is not above 0.5. Regarding C4G C33U A45U C60G, the yeast fitness is not above 0.5.

On to C4G A21G U28A A69U, for which the yeast fitness was not above 0.5. On to C4G C5U C11A C46A U47A U53A, for which the yeast fitness came to 0.566. As for C4G C5U A36G U54C A69C, the yeast fitness is not above 0.5. The figure for C4G A15U G56C U59A is not above 0.5; for C4G A40U A42C C61G it is not above 0.5; for C4G C24A G39A A42U U47A C60G it is not above 0.5. As for C4G A37U C49A G52A C55U G56A, the yeast fitness stood at 0.688. In the case of C4G C22U C55G, the yeast fitness is not above 0.5. On to C4G A40U A42C C66U, for which the yeast fitness was 0.52. C4G C11G A20G A36U G63A A65U C66U: the yeast fitness is not above 0.5. On to C4G A36U G58A, for which the yeast fitness was not above 0.5. On to C4G C27G C30G C49U C60U G63C, for which the yeast fitness is 0.562.

Consider C4G C5U U35C A37U C61A, for which the yeast fitness was not above 0.5. Consider C4G C5U G23A C55A C61A, for which the yeast fitness was not above 0.5.

Regarding C4G C11U U47A, the yeast fitness was not above 0.5. On to C4G A15G C29A C34U C66G, for which the yeast fitness was not above 0.5. The figure for C4G A14U C34U is 0.591.

Take C4G C55U: the yeast fitness was 0.748.

Take C4G C5U C49A A70C: the yeast fitness is 0.529.

C4G A20U G58C: the yeast fitness is not above 0.5. The same measure for C4G C34U C55A G68C: not above 0.5. For C4G A21C G39C A42U G48C, the yeast fitness is not above 0.5.

In the case of C4G C31A A42C C46G, the yeast fitness came out at 0.561. With C4G C34G A43G A57C, the yeast fitness is not above 0.5. As for C4G A20U G67A, the yeast fitness was not above 0.5. For the variant C4G C34G A65G, the yeast fitness is not above 0.5.

On to C4G C22A C66U, for which the yeast fitness was not above 0.5. For C4G A15C C29G G48A, the yeast fitness is not above 0.5. As for C4G C5G U26C A43G, the yeast fitness is not above 0.5. For the variant C4G C5G A14U C46G A69U, the yeast fitness is not above 0.5. As for C4G C34U G67A A69U, the yeast fitness is not above 0.5. The figure for C4G C5G is 0.697; for C4G C5G C30U C31U A37G G50C A57U it is not above 0.5; for C4G C30G A42U C55U C66A it is not above 0.5. Take C4G A20U A57U C62U: the yeast fitness was not above 0.5. For C4G A21C C22U, the yeast fitness is 0.626. Regarding C4G C24G C27A U28C A65U, the yeast fitness is not above 0.5. Take C4G A43C A45G: the yeast fitness came out at 0.629.
